Measured values of several laboratories.
Each line is one published result; the experiments were not run side by side.
Target: Calcium/calmodulin-dependent protein kinase type IV (CAMK4, Homo sapiens, UniProt Q16566)
Residues used in one study (Q16566 1-473): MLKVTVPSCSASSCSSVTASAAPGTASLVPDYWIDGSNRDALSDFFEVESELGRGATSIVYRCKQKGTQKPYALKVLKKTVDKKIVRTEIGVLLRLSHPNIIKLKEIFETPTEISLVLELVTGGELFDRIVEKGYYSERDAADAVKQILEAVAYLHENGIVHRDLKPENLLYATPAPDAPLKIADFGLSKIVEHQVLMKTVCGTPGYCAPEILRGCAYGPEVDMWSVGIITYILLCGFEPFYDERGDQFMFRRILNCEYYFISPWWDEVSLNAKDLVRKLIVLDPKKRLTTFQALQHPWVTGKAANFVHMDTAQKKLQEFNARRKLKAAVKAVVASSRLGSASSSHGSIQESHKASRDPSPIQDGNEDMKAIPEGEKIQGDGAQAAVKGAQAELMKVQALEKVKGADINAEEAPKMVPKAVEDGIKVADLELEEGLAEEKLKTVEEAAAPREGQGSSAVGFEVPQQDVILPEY

SMILES	test	conditions	remaining binding
O=C(NCC1CCOCC1)c1n[nH]cc1NC(=O)c1c(F)cccc1F	binding, competition with immobilised ligand	1 µM	100%
Cc1cnn2ncc(-c3ccnc(N(C)C)n3)c2c1	binding	1 µM	86%
COc1ncc2cc3ccccc3nc2c1C#N	cell-free assay, competition with immobilised ligand	5 µM	93%
CNC(=O)[C@@H]1CC[C@@H](n2c(-c3ccc4cnccc4c3)nc3ccc(C(=O)NCc4cccc(C(N)=O)c4)cc32)C1	binding, competition with immobilised ligand	1 µM	100%
CC(C)(O)c1cncc(-c2nc3ccc(F)cc3n2C2CC2)c1	cell-free assay, competition with immobilised ligand	1 µM	100%
F[C@@H]1CCN(c2nccc(-c3cnn4ncccc34)n2)C1	binding	1 µM	79%
CCN1CCN(Cc2ccc(C(=O)Nc3ccc(C)c(Oc4ccc5c(c4)CC(=O)N5)c3)cc2C(F)(F)F)CC1	binding, competition with immobilised ligand	1 µM	100%
Cc1c(NC(=O)c2cc(C(N)=O)nc3cc(F)ccc23)c(C(F)(F)F)nn1Cc1ccc(C(C)(C)C)cc1	cell-free assay, competition with immobilised ligand	1 µM	90%
O=C(c1ccc(Nc2nccc(-c3cc4ccccc4s3)n2)cc1)N1CCC(N2CCCC2)CC1	binding, competition with immobilised ligand	1 µM	100%
CNC(=O)Nc1ccc2c(c1)CC[C@@]21OC(=O)N(CC(=O)N(Cc2ccc(F)cc2)[C@@H](C)C(F)(F)F)C1=O	cell-free assay, competition with immobilised ligand	1 µM	75%
COc1cnc(Nc2cccc(S(N)(=O)=O)c2)nc1N1CCN(c2ccccc2)CC1	binding, competition with immobilised ligand	1 µM	100%
Cc1cc(-n2nc(Cc3cc(F)cc(C(F)(F)F)c3)nc2C)ccc1C(N)=O	cell-free assay, competition with immobilised ligand	1 µM	100%
C[C@@H](c1ccc(-n2cnc3c(N)ncnc32)cc1)N1CCc2nn(C)c(Cc3ccccc3)c2C1=O	binding, competition with immobilised ligand	0.1 µM	100%
CN(CCCC(F)(F)F)c1nccc(-c2cnn3ncccc23)n1	binding	1 µM	64%
Nc1ncc2c(n1)-c1c([nH]c3ccc(C#CC4CC4)cc13)CCCC2	binding, competition with immobilised ligand	1 µM	100%
N[C@@H]1CCN(c2nccc(-c3cnn4ncccc34)n2)C1	binding	1 µM	100%
O=C(c1ccc(Nc2ncc(Cl)c(-c3cc4ccccc4s3)n2)cc1)N1CCC(N2CCCC2)CC1	binding, competition with immobilised ligand	1 µM	100%
CS(=O)(=O)c1cc(C2(NC(=O)c3cncc4c3cnn4-c3ccc(F)cc3)CC2)ccn1	cell-free assay, competition with immobilised ligand	1 µM	100%
CN(C)c1nccc(-c2cnn3ncccc23)n1	binding	1 µM	100%
C[C@H](c1ccnc(Nc2nc3ccc(-c4cc(N(C)C)ncn4)cc3[nH]2)c1)N1CCN(C(=O)CC(F)(F)F)CC1	cell-free assay, competition with immobilised ligand	0.1 µM	100%
C[C@H]1CCN(c2nccc(-c3cnn4ncccc34)n2)C1	binding	1 µM	90%
Cc1cnc(Nc2ccc(C(=O)N3CCC(N4CCCC4)CC3)cc2)nc1-c1cc2ccccc2s1	binding, competition with immobilised ligand	1 µM	100%
